In ChEMBL document CHEMBL1137432, “Characterization of the histamine H4 receptor binding site. Part 1. Synthesis and pharmacological evaluation of dibenzodiazepine derivatives” (J Med Chem, 2006):
pEC50, pKi: −log10 of the molar value.

How the values were obtained:
Histamine H4 receptor [1] = target: T1, Histamine H4 receptor (Homo sapiens, UniProt Q9H3N8); assay: Activity at human histamine H4 receptor transfected in SK-N-MC cells by cAMP assay; format: functional, cell-based
In short: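 Colorimetric cAMP read-out in SK-N-MC cells stably expressing the human H4 receptor together with a CRE-β-galactosidase reporter gene, used to measure functional activity.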

Histamine H4 receptor [2] = target: T1, Histamine H4 receptor; assay: Displacement of [3H]histamine from human histamine H4 receptor transfected in SK-N-MC cells
Histamine H4 receptor [3] = target: T1, Histamine H4 receptor; assay: Agonist activity at human histamine H4 receptor transfected in SK-N-MC cells; format: functional, cell-based
Histamine H4 receptor [4] = target: T1, Histamine H4 receptor; details: SK-N-MC, 100 nM
Histamine H1 receptor [5] = target: T2, Histamine H1 receptor (Homo sapiens, UniProt P35367); assay: Activity at human histamine H1 receptor transfected in COS7 cells by NF-kappaB luciferase reporter assay; format: functional, cell-based, COS-7
Histamine H4 receptor [6] = target: T1, Histamine H4 receptor; details: SK-N-MC, 10 nM
Histamine H4 receptor [7] = target: T1, Histamine H4 receptor; details: SK-N-MC, 30 nM
Histamine H1 receptor [8] = target: T2, Histamine H1 receptor; assay: Displacement of [3H]mepyramine from human histamine H1 receptor
Histamine H2 receptor = Histamine H2 receptor (Homo sapiens, UniProt P25021); assay: Displacement of [3H]APT from human histamine H2 receptor transfected in COS7 cells; format: cell-based, COS-7
Histamine H3 receptor = Histamine H3 receptor (Homo sapiens, UniProt Q9Y5N1); assay: Displacement of [3H]histamine from human histamine H3 receptor transfected in SK-N-MC cells; format: cell-based
In short: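 Homogenates of SK-N-MC cells stably expressing the human H3 receptor were used. Affinity was determined by radioligand displacement.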

Histamine H4 receptor [9] = target: T1, Histamine H4 receptor; details: SK-N-MC, 300 nM
Histamine H4 receptor [10] = target: T1, Histamine H4 receptor; details: SK-N-MC, 1 uM

T1 sequence (Q9H3N8 whole entry): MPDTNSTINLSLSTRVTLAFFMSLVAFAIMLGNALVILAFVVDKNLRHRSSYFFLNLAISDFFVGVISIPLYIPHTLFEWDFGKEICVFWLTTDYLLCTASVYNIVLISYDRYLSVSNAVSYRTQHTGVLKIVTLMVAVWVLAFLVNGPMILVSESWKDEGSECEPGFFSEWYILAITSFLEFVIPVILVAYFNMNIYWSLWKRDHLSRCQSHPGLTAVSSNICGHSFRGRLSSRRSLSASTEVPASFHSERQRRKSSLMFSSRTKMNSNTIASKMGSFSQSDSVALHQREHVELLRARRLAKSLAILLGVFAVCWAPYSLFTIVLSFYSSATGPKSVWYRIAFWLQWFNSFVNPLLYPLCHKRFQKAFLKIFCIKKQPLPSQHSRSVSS
T2 sequence (P35367 whole entry): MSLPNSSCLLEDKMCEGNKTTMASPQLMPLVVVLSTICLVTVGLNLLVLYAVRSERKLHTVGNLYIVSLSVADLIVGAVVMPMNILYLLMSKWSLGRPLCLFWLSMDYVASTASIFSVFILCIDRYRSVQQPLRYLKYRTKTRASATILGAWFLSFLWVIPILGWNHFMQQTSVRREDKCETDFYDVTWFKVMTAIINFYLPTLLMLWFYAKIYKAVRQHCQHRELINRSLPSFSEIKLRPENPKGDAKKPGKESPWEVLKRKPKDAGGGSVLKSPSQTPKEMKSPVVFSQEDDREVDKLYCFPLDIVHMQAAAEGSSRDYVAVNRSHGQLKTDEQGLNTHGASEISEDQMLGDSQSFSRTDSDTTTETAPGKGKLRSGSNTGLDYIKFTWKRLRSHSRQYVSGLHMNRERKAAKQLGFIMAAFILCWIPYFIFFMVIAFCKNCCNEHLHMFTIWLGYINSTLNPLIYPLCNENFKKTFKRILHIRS
Sequence of Histamine H2 receptor (P25021 whole entry): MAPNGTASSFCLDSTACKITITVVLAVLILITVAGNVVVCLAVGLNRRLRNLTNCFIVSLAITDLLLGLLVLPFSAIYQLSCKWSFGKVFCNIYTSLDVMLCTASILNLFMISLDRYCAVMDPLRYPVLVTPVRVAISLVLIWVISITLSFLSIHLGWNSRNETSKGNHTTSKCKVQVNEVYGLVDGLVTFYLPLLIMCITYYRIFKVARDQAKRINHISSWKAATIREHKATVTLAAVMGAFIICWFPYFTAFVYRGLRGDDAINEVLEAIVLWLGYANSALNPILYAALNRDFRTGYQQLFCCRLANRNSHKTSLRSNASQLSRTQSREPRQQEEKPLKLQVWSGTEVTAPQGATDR
Sequence of Histamine H3 receptor (Q9Y5N1 whole entry): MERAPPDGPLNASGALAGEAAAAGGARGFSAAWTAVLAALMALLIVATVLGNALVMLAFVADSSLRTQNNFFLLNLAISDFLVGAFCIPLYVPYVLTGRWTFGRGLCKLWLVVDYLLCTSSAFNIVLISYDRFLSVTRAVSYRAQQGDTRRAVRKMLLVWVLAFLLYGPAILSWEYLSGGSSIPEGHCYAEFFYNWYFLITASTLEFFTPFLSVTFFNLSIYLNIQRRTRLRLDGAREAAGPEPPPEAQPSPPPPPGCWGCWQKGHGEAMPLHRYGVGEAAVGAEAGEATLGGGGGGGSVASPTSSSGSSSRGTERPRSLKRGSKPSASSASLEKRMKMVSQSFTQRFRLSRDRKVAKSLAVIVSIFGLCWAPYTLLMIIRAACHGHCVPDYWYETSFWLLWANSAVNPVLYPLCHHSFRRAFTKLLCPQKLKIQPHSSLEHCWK

Row | SMILES | pEC50 (Histamine H4 receptor [1]) | pKi (Histamine H4 receptor [2]) | Activity (Histamine H4 receptor [3]) | further results
1 | CN1CCN(C2=Nc3ccc(Cl)cc3Oc3cc(F)ccc32)CC1 | 7.41 | 7.41 | 1 | –
2 | Clc1ccc2c(c1)N=C(N1CCOCC1)c1ccccc1N2 | – | < 5.00 | – | –
3 | CN1CCN(C2=Nc3ccc(Cl)cc3Oc3c(Cl)cccc32)CC1 | 7.83 | 7.34 | 1 | –
4 | OCCN1CCN(C2=Nc3cc(Cl)ccc3Nc3ccccc32)CC1 | – | 5.33 | – | –
5 | CCN1CCN(C2=Nc3cc(Cl)ccc3Oc3ccccc32)CC1 | – | 6.54 | – | –
6 | Cc1ccc2c(c1)Oc1ccccc1C(N1CCN(C)CC1)=N2 | 6.98 | 7.10 | 1 | –
7 | CN1CCN(C2=Nc3cc(Cl)ccc3Oc3c(F)cccc32)CC1 | 7.83 | 7.56 | 1 | –
8 | CN1CCN(C2=Nc3cc(Cl)ccc3Oc3ccccc32)CC1 [ISOLOXAPINE] | 7.55 | 7.37 | 1 | –
9 | CN1CCN(C2=Nc3ccccc3Oc3ccc(Cl)cc32)CC1 [LOXAPINE] | 6.66 | 5.34 | 0.5 | –
10 | CN1CCN(C2=Nc3ccccc3Oc3ccccc32)CC1 | 6.52 | 6.88 | 1 | –
11 | CN1CCN(C2=Cc3ccccc3Oc3ccc(Cl)cc32)CC1 | – | < 5.00 | – | –
12 | CN1CCN(C2=Nc3cc(Cl)ccc3Oc3ccc(F)cc32)CC1 | 7.09 | 6.72 | 1 | –
13 | Clc1ccc2c(c1)N=C(N1CCCCC1)c1ccccc1N2 | – | < 5.00 | – | –
14 | CN1CCN(C2=Nc3cc(Cl)ccc3N(C)c3ccccc32)CC1 | – | 5.85 | – | –
15 | CN1CCN(C2=Nc3ccc(Cl)cc3Oc3ccccc32)CC1 | – | – | 1 | Bmax (Histamine H4 receptor [4]): 934 fmol/mg; pEC50 (Histamine H1 receptor [5]): 8.17; Bmax (Histamine H4 receptor [6]): 951 fmol/mg; Bmax (Histamine H4 receptor [7]): 934 fmol/mg; pKi (Histamine H1 receptor [8]): 8.11; pKi (Histamine H2 receptor): 5.06; pKi (Histamine H3 receptor): 5.04
16 | CN1CCN(C2=Nc3ccc(Cl)cc3Oc3c(F)cccc32)CC1 | 7.69 | 7.51 | 1 | –
17 | CN1CCN(C2=Nc3ccccc3Cc3ccccc32)CC1 [PERLAPINE] | – | 5.32 | – | –
18 | Clc1ccc2c(c1)N=C(N1CCNCC1)c1ccccc1O2 | – | 6.49 | – | –
19 | CN1CCN(C2=Nc3cc(Cl)ccc3Oc3cc(Cl)ccc32)CC1 | 6.99 | 6.51 | 1 | –
20 | CN1CCN(C2=Nc3cc(Cl)ccc3Nc3ccccc32)CC1 | – | – | – | Bmax (Histamine H4 receptor [4]): 996 fmol/mg; Bmax (Histamine H4 receptor [9]): 899 fmol/mg; Bmax (Histamine H4 receptor [10]): 987 fmol/mg
21 | CN1CCN(C2=Nc3cc(Cl)ccc3Sc3ccccc32)CC1 [ISOCLOTHIAPINE] | – | 5.69 | – | –
22 | CC(C)N1CCN(C2=Nc3cc(Cl)ccc3Oc3ccccc32)CC1 | – | 5.97 | – | –
